Laboratory results published in ChEMBL document CHEMBL1123985, “Oral absorption of cephalosporin antibiotics. 1. Synthesis, biological properties, and oral bioavailability of 7-(arylacetamido)-3-chloro cephalosporins in animals” (J Med Chem, 1988).
In brackets after ≈: the same amount, converted by molar mass.

Assays:
Staphylococcus aureus [1] = experiment: Minimum inhibitory concentration against S13E strain of Staphylococcus aureus; type: functional
Escherichia coli = experiment: Minimum inhibitory concentration against EC14 strain Escherichia coli; type: functional
[2] = system: Staphylococcus epidermidis; experiment: Minimum inhibitory concentration against 222 strain of Staphylococcus epidermidis; type: functional
Klebsiella aerogenes = experiment: Minimum inhibitory concentration against EB17 strain of Enterobacter aerogenes; type: functional
Salmonella = experiment: Minimum inhibitory concentration against X514 strain of Salmonella; type: functional
Staphylococcus aureus [3] = experiment: Minimum inhibitory concentration against X1.1 strain of Staphylococcus aureus; type: functional
Staphylococcus aureus [4] = experiment: Minimum inhibitory concentration against V41 strain of Staphylococcus aureus; type: functional
Haemophilus influenzae [5] = experiment: Minimum inhibitory concentration against res 76 strain of Haemophilus influenzae; type: functional
Klebsiella pneumoniae = experiment: Minimum inhibitory concentration against X68 strain of Klebsiella pneumoniae; type: functional
[6] = Oral bioavailability in mouse; type: ADME, organism-based; settings: in vivo
How it was run: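 Male Cox mice given water and liquid diet overnight; 20 mg/kg in saline (2 mg/mL) sc or orally; urine from collection cages plus bladder contents over 2 h; activity by agar well assay with Bacillus subtilis ATCC 6633. Bioavailability from percent dose excreted in urine after oral vs parenteral dosing.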

[7] = system: Staphylococcus epidermidis; experiment: Minimum inhibitory concentration against Epil strain of Staphylococcus epidermidis; type: functional
Streptococcus pyogenes [8] = experiment: Minimum inhibitory concentration against Streptococcus pyogenes C203; type: functional
Haemophilus influenzae [9] = experiment: Minimum inhibitory concentration against sens CL strain of Haemophilus influenzae; type: functional
Streptococcus pneumoniae [10] = experiment: Minimum inhibitory concentration against Park strain of Streptococcus pneumoniae
[11] = Minimum inhibitory concentration against N9 strain of Shigella sonnei; type: functional
Streptococcus pyogenes [12] = experiment: Minimum inhibitory concentration against C203 strain of Streptococcus pyogenes
Canis familiaris [13] = experiment: Area under plasma concentration vs time curve observed in female mongrel dogs after, iv administration of single 15 mg/kg dose; type: ADME, organism-based, Canis lupus familiaris; set-up: dose 15 mg/kg, route intravenous; settings: dog, in vivo
How it was run: (§1)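 Six female mongrel dogs (14-23 kg) fasted overnight, bladder catheterized; single 15 mg/kg solution doses by stomach tube (in water, total 500 mL) or cephalic vein (saline or pH 6.0 NaCl/phosphate/acetate buffer). Plasma sampled at intervals; activity by disk-plate agar diffusion against E. coli MB 3804, standards in dog serum or buffer. AUC μg min/mL, mean ± SEM; BA from iv vs po AUC and urinary recovery.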

Staphylococcus aureus [14] = experiment: Minimum inhibitory concentration against 3055 strain of Staphylococcus aureus
[15] = Oral bioavailability in Rhesus monkey; type: ADME, organism-based, Macaca mulatta; settings: in vivo
How it was run: (§2)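 Rhesus monkeys, adult males, six animals per compound, each given drug orally and iv; fasted overnight. Single 30 mg/kg solution doses, by nasogastric tube (in water) or saphenous vein (in isotonic lactated Ringer). Plasma sampled at intervals, frozen at -70 °C, antibacterial activity by microbiological assay. AUC in μg min/mL; oral bioavailability from oral vs iv AUC.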

Mus musculus [16] = experiment: Efficacy against mouse infected ip with 3055 strain of Staphylococcus aureus, administered sc to 19-21-g random sex ICR mice at 1 hr and 5 hr; type: functional
How it was run: (§3)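 ICR mice, random sex, 19-21 g, challenged ip with 50-500 LC50 from a frozen organism pool; compound given sc or po at 1 and 5 h after challenge, five 2-fold dose levels, eight mice per level; ED50 derived.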

[17] = Area under plasma concentration vs time curve observed in Rhesus monkeys after, iv administration of single 30 mg/kg dose; type: ADME, organism-based, Macaca mulatta; set-up: dose 30 mg/kg, route intravenous; settings: rhesus monkey; how it was run: as §2
Mus musculus [18] = experiment: Efficacy against mouse infected ip with 3055 strain of Staphylococcus aureus, administered po to 19-21-g random sex ICR mice at 1 hr and 5 hr; type: functional; how it was run: as §3
Canis familiaris [19] = experiment: Area under plasma concentration vs time curve observed in female mongrel dogs after, oral administration of single 15 mg/kg dose; type: ADME, organism-based, Canis lupus familiaris; set-up: dose 15 mg/kg, route oral; settings: dog, in vivo; how it was run: as §1
Streptococcus pneumoniae [20] = experiment: Minimum inhibitory concentration against Park strain of Streptococcus pneumoniae; type: functional
Mus musculus [21] = experiment: Efficacy against mouse infected ip with C203 strain of Streptococcus pyogenes, administered po to 19-21-g random sex ICR mice at 1 hr and 5 hr; type: functional; how it was run: as §3
[22] = dose in urine (24-h urine excretion) in female mongrel dogs after, iv administration of single 15 mg/kg dose; type: ADME, organism-based, Canis lupus familiaris; set-up: dose 15 mg/kg, route intravenous; settings: dog
How it was run: (§4)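 Female mongrel dogs (n=6), bladder catheter; urine collected at intervals after single 15 mg/kg iv or oral solution dose, frozen; antibiotic activity by disk-plate agar diffusion against E. coli MB 3804 with standards in pH 6.0 buffer; percent of dose recovered in urine.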

Streptococcus pneumoniae [23] = experiment: Minimum inhibitory concentration against park strain of Streptococcus pneumoniae
[24] = Oral bioavailability in dog (female mongrel); type: ADME, organism-based, Canis lupus familiaris; settings: in vivo; how it was run: as §1
[25] = dose in urine (24-h urine excretion) in female mongrel dogs after, oral administration of single 15 mg/kg dose; type: ADME, organism-based, Canis lupus familiaris; set-up: dose 15 mg/kg, route oral; settings: dog; how it was run: as §4
Mus musculus [26] = experiment: Efficacy against mouse infected ip with park strain of Streptococcus pneumoniae administered po to 19-21-g random sex ICR mice at 1 hr and 5 hr; type: functional; how it was run: as §3
Mus musculus [27] = experiment: Efficacy against mouse infected ip with park strain of Streptococcus pneumoniae administered sc to 19-21-g random sex ICR mice at 1 hr and 5 hr; type: functional; how it was run: as §3
[28] = Area under plasma concentration vs time curve observed in Rhesus monkeys after oral administration of single 30 mg/kg dose; type: ADME, organism-based, Macaca mulatta; set-up: dose 30 mg/kg, route oral; settings: rhesus monkey; how it was run: as §2
Mus musculus [29] = experiment: Efficacy against mouse infected ip with C203 strain of Streptococcus pyogenes, administered sc to 19-21-g random sex ICR mice at 1 hr and 5 hr; type: functional; how it was run: as §3

Compound | MIC (Staphylococcus aureus [1]) | MIC (Escherichia coli) | MIC [2] | MIC (Klebsiella aerogenes) | MIC (Salmonella) | MIC (Staphylococcus aureus [3]) | MIC (Staphylococcus aureus [4]) | MIC (Haemophilus influenzae [5]) | MIC (Klebsiella pneumoniae) | bioavailability [6] | MIC [7] | MIC (Streptococcus pyogenes [8]) | MIC (Haemophilus influenzae [9]) | MIC [11] | further results
CC1=C(C(=O)O)N2C(=O)[C@@H](NC(=O)COc3ccccc3)[C@H]2SC1 | > 128 µg/mL | > 128 µg/mL | 4 µg/mL (≈ 11.5 µM) | > 128 µg/mL | > 128 µg/mL | 2 µg/mL (≈ 5.74 µM) | 32 µg/mL (≈ 91.9 µM) | 8 µg/mL (≈ 23 µM) | > 128 µg/mL | 37% | 16 µg/mL (≈ 45.9 µM) | 2 µg/mL (≈ 5.74 µM) | 16 µg/mL (≈ 45.9 µM) | > 128 µg/mL | MIC (Streptococcus pneumoniae [10]): 2 µg/mL (≈ 5.74 µM)
O=C(Cc1csc2ccccc12)N[C@@H]1C(=O)N2C(C(=O)O)=C(Cl)CS[C@H]12 | 8 µg/mL (≈ 19.6 µM) | 64 µg/mL (≈ 157 µM) | 0.25 µg/mL (≈ 0.611 µM) | > 128 µg/mL | 128 µg/mL (≈ 313 µM) | 0.125 µg/mL (≈ 0.306 µM) | 8 µg/mL (≈ 19.6 µM) | 0.25 µg/mL (≈ 0.611 µM) | 128 µg/mL (≈ 313 µM) | 47% | 1 µg/mL (≈ 2.45 µM) | 0.06 µg/mL (≈ 0.147 µM) | 1 µg/mL (≈ 2.45 µM) | 128 µg/mL (≈ 313 µM) | MIC (Streptococcus pyogenes [12]): 0.06 µg/mL (≈ 0.147 µM); AUC (Canis familiaris [13]): 29300 ng·h/mL; MIC (Staphylococcus aureus [14]): 0.25 µg/mL (≈ 0.611 µM); bioavailability [15]: 1.3%; ED50 (Mus musculus [16]): 0.62 mg/kg; AUC [17]: 86800 ng·h/mL; ED50 (Mus musculus [18]): 1.51 mg/kg; AUC (Canis familiaris [19]): < 800 ng·h/mL; MIC (Streptococcus pneumoniae [20]): 0.125 µg/mL (≈ 0.306 µM); ED50 (Mus musculus [21]): 5.5 mg/kg; dose excreted [22]: 20%; MIC (Streptococcus pneumoniae [23]): 0.06 µg/mL (≈ 0.147 µM); bioavailability [24]: < 3%; dose excreted [25]: 1.5%; ED50 (Mus musculus [26]): 36.2 mg/kg; ED50 (Mus musculus [27]): 14.8 mg/kg; AUC [28]: 1170 ng·h/mL; ED50 (Mus musculus [29]): 3.8 mg/kg
